The target in data set [1] is T1, Enoyl-[acyl-carrier-protein] reductase [NADH] (Mycobacterium tuberculosis, UniProt P9WGR1).
T1 sequence (P9WGR1 whole entry): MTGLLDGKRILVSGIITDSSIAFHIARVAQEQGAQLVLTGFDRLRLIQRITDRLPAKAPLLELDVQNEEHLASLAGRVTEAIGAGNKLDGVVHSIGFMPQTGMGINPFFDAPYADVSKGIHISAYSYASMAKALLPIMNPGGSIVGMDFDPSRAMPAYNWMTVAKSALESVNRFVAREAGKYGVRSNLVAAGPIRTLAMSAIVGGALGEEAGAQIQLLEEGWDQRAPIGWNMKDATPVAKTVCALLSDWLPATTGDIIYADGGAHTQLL
Kind of data set: Inhibition of Mycobacterium tuberculosis recombinant His6-tagged InhA expressed in Escherichia coli BL21(DE3) using 2-trans-decenoyl-CoA as substrate incubated for 2 hrs prior to substrate addition by spectrophotometry.

Data set [2] has as its system Mycobacterium tuberculosis. Kind of data set: Antimicrobial activity against Mycobacterium tuberculosis H37Rv ATCC 27294 after 28 days by two-fold agar dilution method in presence of verapamil. In kind it is functional. The note with it: H37Rv ATCC 27294, 672 h. The essentials:
(§1)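 Two-fold serial dilutions in Middlebrook 7H11 agar with OADC supplement, final 50 to 0.78 µg/mL. Inoculum from fresh 7H11/OADC slants, adjusted to 1 mg/mL wet weight in 0.05% Tween 80 saline and diluted 10^-2 (~10^7 cfu/mL), spotted onto drug-containing agar tubes. Incubated at 37 °C; MIC is the lowest concentration inhibiting growth, read at 28 days.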
In general terms: In agar dilution, organisms are placed on agar that contains the substance at set levels.

The test system of data set [3] is Mycobacterium tuberculosis. Kind of data set: Antimicrobial activity against Mycobacterium tuberculosis H37Rv ATCC 27294 after 28 days by two-fold agar dilution method in presence of piperine. In kind it is functional. The note with it: H37Rv ATCC 27294, 672 h. The essentials: as §1
The nature of data set [4]: Cytotoxicity against mouse RAW264.7 cells at 50 uM after 72 hrs by MTT assay. Type of data set: cell-based. The note with it: read-out: INH. The essentials:
(§2)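 RAW 264.7 macrophages exposed to compound for 72 h. Viability read as MTT conversion to formazan with a non-radioactive cell proliferation kit, reported as percentage growth inhibition.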

Data set [5] in a line: Cytotoxicity against mouse RAW264.7 cells at 100 uM after 72 hrs by MTT assay. In kind it is cell-based. Conditions: read-out: INH. The procedure, abridged: as §2
Data set [6] has as its system Mycobacterium tuberculosis. Briefly: Antimicrobial activity against Mycobacterium tuberculosis H37Rv ATCC 27294 after 28 days by two-fold agar dilution method. In kind it is functional. The note with it: H37Rv ATCC 27294, 672 h. The procedure, abridged: as §1
Data set [7] has as its target T2, Enoyl-[acyl-carrier-protein] reductase [NADH] (Mycobacterium tuberculosis) (UniProt P9WGR1).
T2 sequence (whole entry): T1 sequence (P9WGR1 whole entry)
Briefly: Inhibition of Mycobacterium tuberculosis recombinant His6-tagged InhA expressed in Escherichia coli BL21(DE3) using 2-trans-decenoyl-CoA as substrate at 10 uM incubated for 2 hrs prior to substrate addition by spectrophotometry. The procedure, abridged: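 His6-InhA expressed in E. coli BL21(DE3) with 0.1 mM IPTG at 18 °C and purified on Ni-NTA. 70 nM enzyme pre-incubated 2 h with inhibitor at 10 µM in 30 mM PIPES, 150 mM NaCl, pH 6.8, 0.5% DMSO, 25 °C. Reaction started with DD-CoA plus NADH and followed at 340 nm. Initial velocity compared with a no-ligand control; triplicate.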

The target of data set [8] is T2, Enoyl-[acyl-carrier-protein] reductase [NADH] (Mycobacterium tuberculosis).

This note sets out measurements from ChEMBL document CHEMBL3352380, “Development of benzo[d]oxazol-2(3H)-ones derivatives as novel inhibitors of Mycobacterium tuberculosis InhA” (Bioorg Med Chem, 2014).

Values after ≈ are worked out from the molar mass of the structure shown.

`O=C(Cn1c(=O)oc2cc(Cl)ccc21)Nc1nc2ccccc2s1`: the IC50 (commonly the midpoint of a concentration-inhibition curve) in data set [1] was 8.9 µM. Besides, the MIC (commonly the least concentration at which growth counts as inhibited) turned out to be 8.68 µM in data set [2], 17.4 µM in data set [3] and 17.4 µM (≈ 6.25 µg/mL) in data set [6]. Besides, in data set [4], the cytotoxicity at 72 h, 50 µM was 38.7%. Moreover, the cytotoxicity at 72 h, 100 µM in data set [5] was 52.5%. For the same compound, in data set [7], the inhibition (usually the relative decrease from the control value, in per cent) is 58.2%.
As to `O=C(Cn1c(=O)oc2cc(Cl)ccc21)Nc1ncc([N+](=O)[O-])s1`, the IC50 in data set [1] is 6.82 µM. The MIC in data set [2] is 8.81 µM; in data set [3], 17.6 µM; in data set [6], 17.6 µM (≈ 6.25 µg/mL). The cytotoxicity at 72 h, 50 µM in data set [4] was found to be 14.3%. Also, in data set [5], the cytotoxicity at 72 h, 100 µM was determined as 50.6%. Also, the inhibition in data set [7] is 72.6%.
For `O=C(Cn1c(=O)oc2cc([N+](=O)[O-])ccc21)Nc1ncc([N+](=O)[O-])s1`, in data set [1], the IC50 came out at 5.12 µM. For the same compound, the Tm in data set [8] was 1.9 °C. The MIC was found to be 8.55 µM in data set [2], 8.55 µM in data set [3] and 17.1 µM (≈ 6.25 µg/mL) in data set [6]. Moreover, in data set [4], the cytotoxicity at 72 h, 50 µM was found to be 20.2%. For the same compound, the cytotoxicity at 72 h, 100 µM in data set [5] is 43.8%. Besides, the inhibition in data set [7] is 82.4%.
Take `O=C(Cn1c(=O)oc2cc([N+](=O)[O-])ccc21)NCc1ccccn1`: the IC50 in data set [1] was 8.23 µM. The MIC in data set [2] was found to be 38.1 µM; in data set [3] it was 9.51 µM; in data set [6], 76.2 µM (≈ 25 µg/mL). The cytotoxicity at 72 h, 50 µM in data set [4] is 21.8%. Further, the cytotoxicity at 72 h, 100 µM in data set [5] was 33.4%. Moreover, in data set [7], the inhibition was 68.1%.
